According to ChEMBL document CHEMBL3526048, “In vitro metabolism of rivoglitazone, a novel peroxisome proliferator-activated receptor γ agonist, in rat, monkey, and human liver microsomes and freshly isolated hepatocytes” (Drug Metab Dispos, 2011):

Legend:
[1] = target: T1, UDP-glucuronosyltransferase 1A6 (Homo sapiens, UniProt P19224); experiment: Activity of human UGT1A6 expressed in microsomes isolated from baculovirus infected insect cell assessed as enzyme-mediated 2-mercapto-3-(4-((6-methoxy-1-methyl-1H-benzo[d]imidazol-2-yl)methoxy)phenyl)propanoic acid formation at 20 uM after 4 hrs by radio-HPLC/LC-MS/MS analysis in presence of UDPGA; format: ADME
T1 sequence (P19224 whole entry): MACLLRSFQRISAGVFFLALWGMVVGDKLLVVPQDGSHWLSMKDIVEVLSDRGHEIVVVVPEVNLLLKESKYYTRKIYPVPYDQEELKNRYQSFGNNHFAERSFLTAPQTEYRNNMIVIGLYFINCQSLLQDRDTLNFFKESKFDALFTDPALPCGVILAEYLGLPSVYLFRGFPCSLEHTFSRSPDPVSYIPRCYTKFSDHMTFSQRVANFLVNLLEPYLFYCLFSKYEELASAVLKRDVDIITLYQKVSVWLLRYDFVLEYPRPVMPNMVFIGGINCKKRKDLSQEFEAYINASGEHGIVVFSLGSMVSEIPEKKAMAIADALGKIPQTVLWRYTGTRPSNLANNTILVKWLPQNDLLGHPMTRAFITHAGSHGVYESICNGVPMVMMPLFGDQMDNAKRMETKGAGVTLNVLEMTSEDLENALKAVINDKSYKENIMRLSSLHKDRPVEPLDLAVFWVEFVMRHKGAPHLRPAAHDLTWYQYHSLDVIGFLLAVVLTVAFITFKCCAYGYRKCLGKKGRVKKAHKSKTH

[2] = Drug metabolism in monkey hepatocytes assessed as formation of 2-mercapto-3-(4-((6-methoxy-1-methyl-1H-benzo[d]imidazol-2-yl)methoxy)phenyl)propanoic acid at 30 uM after 3 hrs by radio-HPLC/LC-MS/MS analysis in presence of UDPGA, UDPGA/SAM and NADPH-generating system; settings: cynomolgus monkey
Cytochrome P450 3A4 [3] = target: T2, Cytochrome P450 3A4 (Homo sapiens, UniProt P08684); experiment: (§1) Activity of human CYP3A4 expressed in microsomes isolated from baculovirus infected insect cell assessed as enzyme-mediated 5-(4-((6-hydroxy-1-methyl-1H-benzo[d]imidazol-2-yl)methoxy)benzyl)thiazolidine-2,4-dione formation at 20 uM after 2 hrs by radio-HPLC/LC-MS/MS analysis in presence of NADPH-generating system and NADPH-generating system/SAM; format: ADME
T2 sequence (P08684 whole entry): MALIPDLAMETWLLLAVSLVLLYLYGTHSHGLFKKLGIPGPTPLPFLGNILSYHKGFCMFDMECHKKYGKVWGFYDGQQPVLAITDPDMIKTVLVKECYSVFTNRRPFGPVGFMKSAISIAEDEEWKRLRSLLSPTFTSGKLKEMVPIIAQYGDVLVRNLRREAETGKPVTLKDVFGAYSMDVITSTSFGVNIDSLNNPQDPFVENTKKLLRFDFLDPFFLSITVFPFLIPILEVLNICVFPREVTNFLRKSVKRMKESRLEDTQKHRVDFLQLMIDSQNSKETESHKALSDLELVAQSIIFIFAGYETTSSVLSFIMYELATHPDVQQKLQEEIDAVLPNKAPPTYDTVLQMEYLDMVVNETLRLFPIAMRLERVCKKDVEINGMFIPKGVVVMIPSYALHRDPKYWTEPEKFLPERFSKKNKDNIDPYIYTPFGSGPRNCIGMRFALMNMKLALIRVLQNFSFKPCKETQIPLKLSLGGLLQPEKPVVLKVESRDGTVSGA

[4] = Drug metabolism in human hepatocytes assessed as formation of (2S,3S,4S,5R,6R)-3,4,5-trihydroxy-6-(5-(4-((6-methoxy-1-methyl-1H-benzo[d]imidazol-2-yl)methoxy)benzyl)-2,4-dioxothiazolidin-3-yl)tetrahydro-2H-pyran-2-carboxylic acid at 30 uM after 3 hrs by radio-HPLC/LC-MS/MS analysis in presence of UDPGA and UDPGA/SAM; format: ADME, cell-based, Hepatocyte
Cytochrome P450 3A4 [5] = target: T2, Cytochrome P450 3A4; experiment: Activity of human CYP3A4 expressed in microsomes isolated from baculovirus infected insect cell assessed as enzyme-mediated 2-mercapto-3-(4-((6-methoxy-1-methyl-1H-benzo[d]imidazol-2-yl)methoxy)phenyl)propanoic acid formation at 20 uM after 2 hrs by radio-HPLC/LC-MS/MS analysis in presence of NADPH-generating system; format: ADME
Method in brief: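 Baculovirus-insect-cell microsomes expressing the human CYP (1 mg/ml protein) were incubated with [14C]rivoglitazone (20 μM) in 50 mM potassium phosphate (pH 7.4) or 100 mM Tris-HCl (pH 7.5) with an NADPH-generating system (2 mM NADP+, 20 mM glucose 6-phosphate, 2 units/ml G6PDH, 10 mM MgCl2) for 2 h at 37°C. Insect-cell control supersomes served as the control. Reactions were stopped with acetonitrile, and the concentrated supernatants were analysed by radio-HPLC, LC-MS and LC-MS/MS.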

Cytochrome P450 3A4 [6] = target: T2, Cytochrome P450 3A4; experiment: as §1, with “2-mercapto-3-(4-((6-methoxy-1-methyl-1H-benzo[d]imidazol-2-yl)methoxy)phenyl)propanamide” for “5-(4-((6-hydroxy-1-methyl-1H-benzo[d]imidazol-2-yl)methoxy)benzyl)thiazolidine-2,4-dione”; format: ADME
Cytochrome P450 1A2 = target: T3, Cytochrome P450 1A2 (Homo sapiens, UniProt P05177); experiment: Activity of human CYP1A2 expressed in microsomes isolated from baculovirus infected insect cell assessed as enzyme-mediated 3-(4-((6-methoxy-1-methyl-1H-benzo[d]imidazol-2-yl)methoxy)phenyl)-2-(methylthio)propanamide formation at 20 uM after 2 hrs by radio-HPLC/LC-MS/MS analysis in presence of NADPH-generating system/SAM; format: ADME
T3 sequence (P05177 whole entry): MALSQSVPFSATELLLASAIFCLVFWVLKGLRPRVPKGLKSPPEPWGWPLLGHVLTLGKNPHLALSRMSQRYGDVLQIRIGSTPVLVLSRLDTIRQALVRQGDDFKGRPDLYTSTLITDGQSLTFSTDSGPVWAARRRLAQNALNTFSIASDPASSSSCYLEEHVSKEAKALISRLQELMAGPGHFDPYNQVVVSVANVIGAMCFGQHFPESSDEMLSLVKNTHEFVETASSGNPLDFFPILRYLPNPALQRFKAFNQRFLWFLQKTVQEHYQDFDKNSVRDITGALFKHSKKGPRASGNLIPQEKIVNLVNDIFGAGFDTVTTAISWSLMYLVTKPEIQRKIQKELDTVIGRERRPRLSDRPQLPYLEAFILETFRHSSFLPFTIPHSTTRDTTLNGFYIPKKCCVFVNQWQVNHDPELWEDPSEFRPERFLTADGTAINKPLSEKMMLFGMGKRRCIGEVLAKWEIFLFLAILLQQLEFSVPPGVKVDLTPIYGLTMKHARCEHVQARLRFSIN

[7] = target: T4, UDP-glucuronosyltransferase 2B15 (Homo sapiens, UniProt P54855); experiment: Activity of human UGT2B15 expressed in microsomes isolated from baculovirus infected insect cell assessed as enzyme-mediated (2S,3S,4S,5R,6R)-3,4,5-trihydroxy-6-(5-(4-((6-methoxy-1-methyl-1H-benzo[d]imidazol-2-yl)methoxy)benzyl)-2,4-dioxothiazolidin-3-yl)tetrahydro-2H-pyran-2-carboxylic acid formation at 20 uM after 4 hrs by radio-HPLC/LC-MS/MS analysis in presence of UDPGA; format: ADME
T4 sequence (P54855 whole entry): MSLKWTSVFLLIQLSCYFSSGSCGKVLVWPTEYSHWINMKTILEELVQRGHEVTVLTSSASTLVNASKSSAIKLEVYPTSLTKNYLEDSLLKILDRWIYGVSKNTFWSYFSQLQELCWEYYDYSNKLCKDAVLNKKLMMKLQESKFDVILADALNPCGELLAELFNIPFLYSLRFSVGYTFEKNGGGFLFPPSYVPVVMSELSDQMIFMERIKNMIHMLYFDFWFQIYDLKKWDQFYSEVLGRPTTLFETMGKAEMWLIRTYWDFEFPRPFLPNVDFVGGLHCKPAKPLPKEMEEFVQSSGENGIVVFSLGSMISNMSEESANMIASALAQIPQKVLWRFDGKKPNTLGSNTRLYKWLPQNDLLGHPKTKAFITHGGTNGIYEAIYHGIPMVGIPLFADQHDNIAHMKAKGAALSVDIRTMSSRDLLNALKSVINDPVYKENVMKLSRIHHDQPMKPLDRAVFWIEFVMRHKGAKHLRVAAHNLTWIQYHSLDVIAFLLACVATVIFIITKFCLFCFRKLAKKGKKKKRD

[8] = Drug metabolism in cynomolgus monkey liver microsomes assessed as formation of 5-(4-((6-methoxy-1H-benzo[d]imidazol-2-yl)methoxy)benzyl)thiazolidine-2,4-dione at 20 uM after 2 hrs by radio-HPLC/LC-MS/MS analysis in presence of NADPH-generating system and NADPH-generating system/SAM; format: ADME, Macaca fascicularis
[9] = Drug metabolism in monkey hepatocytes assessed as formation of 3-(4-((6-methoxy-1-methyl-1H-benzo[d]imidazol-2-yl)methoxy)phenyl)-2-(methylthio)propanamide at 30 uM after 3 hrs by radio-HPLC/LC-MS/MS analysis in presence of NADPH-generating system/SAM; settings: cynomolgus monkey

## COc1ccc2nc(COc3ccc(C[14CH]4SC(=O)NC4=O)cc3)n(C)c2c1.Cl (racemic)
[1]
  Drug metabolism: metabolite_not_detected
[2]
  Drug metabolism: metabolite_not_detected
Cytochrome P450 3A4 [3]
  Drug metabolism: metabolite_detected
[4]
  Drug metabolism: metabolite_detected
Cytochrome P450 3A4 [5]
  Drug metabolism: metabolite_detected
Cytochrome P450 3A4 [6]
  Drug metabolism: metabolite_detected
Cytochrome P450 1A2
  Drug metabolism: metabolite_not_detected
[7]
  Drug metabolism: metabolite_not_detected
[8]
  Drug metabolism: metabolite_detected
[9]
  Drug metabolism: metabolite_detected
